Each block holds one compound with its values, some of them ahead of it.
Key:
[1] = tested on: ob/ob AMLN NASH mice; experiment: sub-chronic dosing in ob/ob AMLN NASH model; type: in vivo, mouse
[2] = tested on: C57BL/6J mice fed AMLN diet; experiment: sub-chronic dosing in C57Bl/6J AMLN NASH model; type: in vivo, mouse; settings: for weight loss from baseline: Cotadutide 10, Liraglutide 40 nmol/kg SC, OCA 70 μmol/kg PO, QD 6 weeks; for food intake within the first 4 days: same doses; for animals with reduced fibrosis / animals with reduced fibrosis (number of group): n=12; for mice in which NAS was reduced: vehicle controls 8%
Summary of the method: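 Male C57BL/6J mice, about 6 weeks old, were fed AMLN diet for 29 weeks (chow controls) before dosing for 6 weeks, n=12/group. Dosing: peptides SC once daily just before lights off; OCA oral. Every mouse got both an SC vehicle (phosphate/propylene glycol/PS-80, pH 7.5) and an oral vehicle (0.5% CMC). Body weight was recorded daily. ipGTT on day 28 after 4 h fast (1.5 g/kg glucose). Terminal blood and liver collected on day 42.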

[3] = tested on: C57BL6J diet-induced NASH model; experiment: six-week treatment of NASH C57Bl6/J mice; type: in vivo, mouse
[4] = tested on: primary human hepatocytes from normal or NASH donors; experiment: PPARGC1A mRNA in primary human hepatocytes; type: cell-based; settings: 100 nM, 4 h; healthy and NASH donors
Summary of the method: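 Primary hepatocytes from normal or NASH human donors, exposed to test compound at 100 nM for 4 h; PPARGC1A transcript measured. n=3 biologically independent samples per group.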

[5] = tested on: C57Bl/6J DIO male mice; experiment: hyperglycemic clamp and stable isotope infusions in DIO C57Bl6J; type: in vivo, mouse
Summary of the method: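 Twenty-week-old male C57Bl/6J DIO mice were kept on a shifted light cycle (lights on midnight to noon). Arterial and venous catheters were placed 5 days before a hyperglycemic clamp with […] glucose and water tracing.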

[6] = serum peptide content by GLP-1R and GcgR cAMP bioassay; type: in vivo, mouse; settings: 10 nmol/kg SC QD 7 d
Summary of the method: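 On day 7 they got a final dose and serum was taken at 0, 2, 6 or 16 h (n=4/timepoint). Apparent serum peptide concentration was estimated from cAMP accumulation in CHO K1 cells stably expressing human GLP1R or GcgR, by potency comparison.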

[7] = tested on: DIO GLP-1R knock-out (KO) mice; experiment: two-week treatment of DIO GLP-1R KO mice; type: in vivo, mouse
Summary of the method: (§1)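 Mice were made obese on diet for 8 weeks, then moved to 45% high-fat diet for 2 weeks. Body weight was tracked as % change, with cumulative food intake over days 1–4. Blood and tissues were taken 20 h after the final dose.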

[8] = tested on: DIO C57Bl/6J Wild-type (WT) mice; experiment: two-week treatment of DIO GLP-1R WT mice; type: in vivo, mouse
Summary of the method: as §1

[9] = tested on: primary murine hepatocytes; experiment: de novo lipogenesis, 3H-acetate lipid incorporation; type: cell-based, mouse; settings: 100 nM; vs vehicle-treated controls
Summary of the method: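 Primary murine hepatocytes treated ex vivo with test compound at 100 nM. De novo lipogenesis was measured as ³H-acetate incorporation into lipid: lipids were extracted, and ³H in the lower phase was counted by scintillation. Values are relative to vehicle-treated controls. n=3–6 per treatment, n=9 vehicle.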

[10] = tested on: primary mouse hepatocytes; experiment: mRNA levels in primary mouse hepatocytes; type: cell-based; settings: 1, 10, 100 nM, 4h
Summary of the method: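 Primary mouse hepatocytes were exposed to test compound at 1, 10 or 100 nM for 4 h, and G6pc, Pck1 and Ppargc1a mRNA were measured. For Ppargc1a, the 100 nM condition was also combined with PKA inhibitor H89 at 10 μM. For G6pc and Pck1, it was combined with H89 at 2.5, 5 or 10 μM. n=3 biologically independent samples; one-way ANOVA with Dunnett post-hoc.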

[11] = tested on: C57Bl/6J diet induced obese (DIO) male mice; experiment: time course study in DIO C57Bl/6J mice, 7 days dosing; type: in vivo, mouse
Summary of the method: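 On day 7 they were euthanized at time 0, or at 2, 6 or 16 h after a final dose (n=4/group/timepoint). Body weight was tracked as % change from baseline; blood glucose was measured.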

[12] = tested on: mouse primary hepatocytes; experiment: mitophagosomes by live cell confocal microscopy; type: cell-based; settings: 100 nM, 2h
Summary of the method: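 Primary mouse hepatocytes were kept 1 h at 37°C/5% CO2, then 4 h in fresh isolation medium, then moved to serum-free low-glucose DMEM (10 mM lactate, 2 mM glutamine, 5 mM HEPES, 10 nM dexamethasone). Cells were used 18–24 h post-plating and given 100 nM test compound for 2 h. Live cells were stained with Mitotracker green plus Lysotracker deep red and imaged by confocal microscopy. Mitophagosomes were scored as Lysotracker puncta containing Mitotracker signal.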

[13] = tested on: primary mouse hepatocytes; experiment: mitochondrial oxygen consumption; type: cell-based
Summary of the method: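 Seahorse XFe96 run on primary mouse hepatocytes at 7500 cells/well, recovered overnight, then treated 4 h with 100 nM test compound. Assay medium: DMEM with 5 mM glucose, 4 mM L-glutamine, 2 mM pyruvate, pH 7.4; 30 min CO₂-free preincubation. Stress test used 1 μM oligomycin, 0.5 μM FCCP and 5 μM antimycin A. Basal and maximal OCR normalized to citrate synthase activity. n=3; substrate oxidation n=2.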

[14] = tested on: non-cirrhotic, non-alcoholic steatohepatitis patients; settings: cited from earlier work

serum concentration at 16h [6]: undetectable
time of highest serum concentration ([6]; sampled 0, 2, 6, 16 h after final dose): highest at 2h and 6h
Compound: Cotadutide
weight loss from baseline ([1]; Cotadutide 30 nmol/kg, Liraglutide 40 nmol/kg SC QD 6 weeks): 7-8%
plasma C3M and P4NP7S ([1]; ELISA): only reduced in Cotadutide-treated mice
resolution of fibrosis, mice ([1]; n=7): resolved in all but one
lowering of collagen staining (Col1a1) ([1]; not statistically significant): ~ 17%
hepatic transcript levels of Col1a1, Col3a1, Timp1, Ccl2, and Cd68 ([1]; relative to AMLN vehicle): significantly reduced
hepatic transcript levels of Mmp9, Il-1b and Tnf ([1]; relative to AMLN vehicle): uniquely reducing
CD68 scoring (immune cell infiltration) ([1]; terminal): only reduced by Cotadutide treatment
NAS ([1]; terminal): reduced
fibrosis stage ([1]; terminal): improved only by Cotadutide treatment
hepatic lipid content ([1]; terminal): more significant reduction in hepatic lipid content compared to Liraglutide and diet-switch
liver mass ([1]; terminal): similarly reduced
liver αSMA, PSR and hydroxyproline ([1]; terminal): lowered
plasma ALT ([1]; terminal): lowered
hepatic Ppargc1a mRNA ([1]; terminal, about 16h post last dose): restored mRNA levels to those of LFD control
hepatic DAGs and ceramides ([1]; vs vehicle): only Cotadutide additionally reduced DAGs and ceramides
weight loss from baseline [2]: ~ 8%
glucose tolerance (ipGTT) ([2]; after 4 weeks of dosing): significantly improved by Cotadutide more so than Liraglutide or OCA
plasma insulin at 15 min during the GTT ([2]; after 4 weeks of dosing): increased
food intake within the first 4 days [2]: reduced food intake
hepatic glycogen ([2]; terminal): increase in hepatic glycogen
animals with worsened fibrosis ([2]; terminal vs pre-study biopsy): no animals had worsened fibrosis
animals with reduced fibrosis ([2]; terminal vs pre-study biopsy): 25%
animals with reduced fibrosis (number of group) ([2]; terminal vs pre-study biopsy): 3/12
liver mass ([2]; terminal, vs vehicle): unchanged liver mass
plasma ALT ([2]; terminal, vs vehicle): reduced ALT levels
mice in which NAS was reduced [2]: 83%
steatosis and inflammation scores and overall NAS, responders ([2]; vs vehicle): significantly more animals with lower steatosis and inflammation scores and overall NAS
body weight ([3]; 10 nmol/kg SC QD 42 d): reduced body weight similarly to Liraglutide+g1437, but more than either Liraglutide or g1437 alone
glucose excursion in pyruvate tolerance test ([3]; day 14, pyruvate 2g/kg): lower glucose excursion
plasma alanine aminotransferase (ALT) ([3]; end of study): significantly reduced
hepatic glycogen ([3]; terminal): elevated only with Cotadutide treatment
liver triglycerides ([3]; terminal): reduced
fasted insulin ([3]; vs vehicle, Liraglutide and Liraglutide+g1437): lower
PPARGC1A transcript levels [4]: significantly increased
de novo lipogenesis during the clamp (palmitate and glyceride synthesis) ([5]; 10 nmol/kg SC QD 7 d): reduced
glycogen synthesis stimulated by hyperglycemia ([5]; 10 nmol/kg SC QD 7 d): intact
hepatic (endogenous) glucose production during hyperglycemia ([5]; 10 nmol/kg SC QD 7 d): suppressed
core hepatic glycogen ([5]; 10 nmol/kg SC QD 7 d, fasted): lower core glycogen levels
basal glucose production ([5]; fasted, basal state): increased basal glucose production
body weight ([7]; 10 nmol/kg SC QD 14 d (Liraglutide+g1437 5+5 nmol/kg)): not observed
food intake ([7]; first 4 days of dosing): but not in KO mice
body weight ([8]; 10 nmol/kg SC QD 14 d (Liraglutide+g1437 5+5 nmol/kg), vs vehicle): significantly reduced
liver lipid content ([8]; 10 nmol/kg SC QD 14 d, terminal): to a greater degree than Liraglutide alone
food intake ([8]; 10 nmol/kg SC QD, first 4 days of dosing): significantly reduced
fasting glucose ([8]; 10 nmol/kg SC QD, vs vehicle): lowered
de novo lipid synthesis [9]: reduce de novo lipid synthesis
G6pc and Pck1 mRNA [10]: induced
Ppargc1a mRNA [10]: equally increased
liver glycogen ([11]; 0-16 h after final dose): rapidly depleted by 6h post Cotadutide but rebounded to normal at 16h
body weight ([11]; 10 nmol/kg SC QD 7 d, vs vehicle): significant weight loss
blood glucose ([11]; smaller study vehicle vs Cotadutide, 2h and 6h post dose): significantly lowered
mitochondrial number [12]: without altering mitochondrial number
mitophagosomes (mitochondria within lysosomes) ([12]; vs vehicle): Increased number
fuel preference ([13]; ex vivo treatment): no effect
basal and maximal respiration rates ([13]; healthy mouse primary hepatocytes, 100 nM, 4h): increased basal and maximal respiration rates
basal and maximal respiratory rates (OCR) ([13]; hepatocytes from ob/ob NASH mice, 100 nM, 4h ex vivo): restored

pharmacokinetics compared with Cotadutide, in words [6]: longer bioavailability
Compound: CCCCCCCCCCCCCCCC(=O)N[C@@H](CCC(=O)NCCCC[C@H](NC(=O)[C@H](C)NC(=O)[C@H](C)NC(=O)[C@H](CCC(N)=O)NC(=O)CNC(=O)[C@H](CCC(=O)O)NC(=O)[C@H](CC(C)C)NC(=O)[C@H](Cc1ccc(O)cc1)NC(=O)[C@H](CO)NC(=O)[C@H](CO)NC(=O)[C@@H](NC(=O)[C@H](CC(=O)O)NC(=O)[C@H](CO)NC(=O)[C@@H](NC(=O)[C@H](Cc1ccccc1)NC(=O)[C@@H](NC(=O)CNC(=O)[C@H](CCC(=O)O)NC(=O)[C@H](C)NC(=O)[C@@H](N)Cc1cnc[nH]1)[C@@H](C)O)[C@@H](C)O)C(C)C)C(=O)N[C@@H](CCC(=O)O)C(=O)N[C@@H](Cc1ccccc1)C(=O)N[C@H](C(=O)N[C@@H](C)C(=O)N[C@@H](Cc1c[nH]c2ccccc12)C(=O)N[C@@H](CC(C)C)C(=O)N[C@H](C(=O)N[C@@H](CCCNC(=N)N)C(=O)NCC(=O)N[C@@H](CCCNC(=N)N)C(=O)NCC(=O)O)C(C)C)[C@@H](C)CC)C(=O)O [Liraglutide, reference compound]

Compound: CC[C@H]1[C@@H](O)[C@@H]2[C@H](CC[C@]3(C)[C@@H]([C@H](C)CCC(=O)O)CC[C@@H]23)[C@@]2(C)CC[C@@H](O)C[C@@H]12 [OCA, Obeticholic acid, reference compound]
weight loss from baseline [2]: ~ 3%
plasma insulin at 15 min during the GTT ([2]; after 4 weeks of dosing): no effect
food intake within the first 4 days [2]: no effect
animals with reduced fibrosis ([2]; terminal vs pre-study biopsy): 8.3%
animals with reduced fibrosis (number of group) ([2]; terminal vs pre-study biopsy): 1/12
liver mass ([2]; terminal, vs vehicle): only reducing liver mass
mice in which NAS was reduced [2]: 75%
steatosis and inflammation scores and overall NAS, responders ([2]; vs vehicle): significantly more animals with lower steatosis and inflammation scores and overall NAS
patients with a reduction in NAS ([14]; placebo 12%): 20%
patients with reduction in fibrosis stage ([14]; placebo 17%): 35%

Source: article PMC7258337 (Nature metabolism, 2020)
